Active and inactive are the calls of the source. The rule behind the calls is not given here.
What was measured:
[1] = target: T1, MAP2K3/Myc proto-oncogene protein (Homo sapiens) (UniProt P46734+P01106); assay: Disruption of interaction between human recombinant GST-tagged MKK3/VF-tagged MYC expressed in HEK293T cells at 20 uM measured after 2 hrs by TR-FRET assay; type: cell-based
[2] = target: T1, MAP2K3/Myc proto-oncogene protein (Homo sapiens); assay: Disruption of interaction between human recombinant GST-tagged MKK3/VF-tagged MYC expressed in HEK293T cells up to 100 uM measured after 2 hrs by TR-FRET assay; type: cell-based; settings: dose microM <=100, time 2.0 hrs
[3] = target: T1, MAP2K3/Myc proto-oncogene protein (Homo sapiens); assay: Disruption of MKK3/MYC protein-protein interaction in human HCT-116 cells assessed as decrease in MYC level at 0.5 to 10 uM measured by western blot assay; type: cell-based; settings: dose 0.5-10 µM
[4] = target: T1, MAP2K3/Myc proto-oncogene protein (Homo sapiens); assay: Disruption of MKK3/MYC protein-protein interaction in human HCT-116 cells assessed as decrease in CDK4 level at 0.5 to 10 uM measured by western blot assay; type: cell-based; settings: dose 0.5-10 µM
[5] = target: T1, MAP2K3/Myc proto-oncogene protein (Homo sapiens); assay: Disruption of MKK3/MYC protein-protein interaction in human HCT-116 cells assessed as decrease in PDL1 level at 0.5 to 10 uM measured by western blot assay; type: cell-based; settings: dose 0.5-10 µM
[6] = target: T1, MAP2K3/Myc proto-oncogene protein (Homo sapiens); assay: Disruption of MKK3/MYC protein-protein interaction in human HCT-116 cells transfected with VF-tagged MKK3 assessed as inhibition of MYC transcriptional activity at 0.5 to 2 uM measured after 12 hrs by […] reporter assay; type: cell-based; settings: dose 0.5-2 µM
Outline: (§1)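 Cells were transfected with Venus-Flag-MKK3 or Venus-Flag vector plus a firefly luciferase reporter carrying three MYC E-box sites (or a mutant E-box control) and a Renilla normalization vector. Compound in DMSO (0.5–5 µM, 0.1% DMSO final) was added 36 h post-transfection and cells were incubated 12 h more. Dual-luciferase read-out: firefly/Renilla ratio, then wild-type over mutant E-box fold.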

[7] = target: DNA (cytosine-5)-methyltransferase 1 (Homo sapiens, UniProt P26358); assay: Inhibition of DNMT (unknown origin) by densitometric analysis
DNA (cytosine-5)-methyltransferase 1, sequence (P26358 whole entry): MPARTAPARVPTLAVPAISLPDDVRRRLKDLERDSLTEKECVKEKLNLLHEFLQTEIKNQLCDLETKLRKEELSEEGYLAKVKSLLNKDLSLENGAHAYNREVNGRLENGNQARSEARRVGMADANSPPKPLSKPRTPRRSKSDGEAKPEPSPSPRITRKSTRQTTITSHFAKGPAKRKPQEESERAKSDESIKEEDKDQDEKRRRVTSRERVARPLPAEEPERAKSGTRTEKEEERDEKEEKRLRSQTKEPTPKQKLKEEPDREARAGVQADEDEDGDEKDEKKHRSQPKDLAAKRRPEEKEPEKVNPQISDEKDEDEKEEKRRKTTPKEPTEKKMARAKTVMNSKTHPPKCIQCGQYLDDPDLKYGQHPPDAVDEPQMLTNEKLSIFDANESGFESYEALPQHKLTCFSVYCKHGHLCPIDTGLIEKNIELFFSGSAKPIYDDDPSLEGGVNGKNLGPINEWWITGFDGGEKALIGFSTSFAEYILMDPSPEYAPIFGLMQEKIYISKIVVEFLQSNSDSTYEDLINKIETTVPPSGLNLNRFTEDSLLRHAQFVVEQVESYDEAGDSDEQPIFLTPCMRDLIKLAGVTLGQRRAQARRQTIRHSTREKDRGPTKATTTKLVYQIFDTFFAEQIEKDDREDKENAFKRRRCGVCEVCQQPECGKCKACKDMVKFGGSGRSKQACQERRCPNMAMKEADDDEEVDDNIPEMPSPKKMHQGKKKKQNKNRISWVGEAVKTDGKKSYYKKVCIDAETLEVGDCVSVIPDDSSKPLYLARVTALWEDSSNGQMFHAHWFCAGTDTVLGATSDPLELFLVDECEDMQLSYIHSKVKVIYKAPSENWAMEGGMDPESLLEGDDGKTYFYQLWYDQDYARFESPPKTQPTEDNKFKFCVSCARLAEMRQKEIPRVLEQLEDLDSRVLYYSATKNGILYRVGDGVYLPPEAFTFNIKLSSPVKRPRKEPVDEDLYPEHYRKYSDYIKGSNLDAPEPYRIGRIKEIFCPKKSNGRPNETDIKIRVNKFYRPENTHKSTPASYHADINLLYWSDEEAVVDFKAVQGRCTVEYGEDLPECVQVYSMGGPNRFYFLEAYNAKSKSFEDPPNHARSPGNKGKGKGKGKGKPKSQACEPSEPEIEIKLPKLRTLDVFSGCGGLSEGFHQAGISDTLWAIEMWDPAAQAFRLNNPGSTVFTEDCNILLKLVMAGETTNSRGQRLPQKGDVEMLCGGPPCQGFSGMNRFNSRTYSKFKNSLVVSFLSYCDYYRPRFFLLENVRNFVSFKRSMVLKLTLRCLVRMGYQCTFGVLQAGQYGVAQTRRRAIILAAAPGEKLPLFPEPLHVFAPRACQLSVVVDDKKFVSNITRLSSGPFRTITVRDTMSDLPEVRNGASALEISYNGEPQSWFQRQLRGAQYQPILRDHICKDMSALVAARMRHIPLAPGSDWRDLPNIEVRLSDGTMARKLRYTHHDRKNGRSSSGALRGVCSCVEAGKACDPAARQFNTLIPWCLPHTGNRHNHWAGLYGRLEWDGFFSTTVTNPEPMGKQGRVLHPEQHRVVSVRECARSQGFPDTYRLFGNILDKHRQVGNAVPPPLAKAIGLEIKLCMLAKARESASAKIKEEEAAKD

[8] = target: T2, MAP2K3/Myc proto-oncogene protein (Homo sapiens, UniProt P01106+P46734); assay: Disruption of interaction between human recombinant GST-tagged MKK3/VF-tagged MYC expressed in HEK293T cells measured after 2 hrs by TR-FRET assay; type: cell-based
T2 sequence (P01106 whole entry, one chain of several, the tested form may be a part): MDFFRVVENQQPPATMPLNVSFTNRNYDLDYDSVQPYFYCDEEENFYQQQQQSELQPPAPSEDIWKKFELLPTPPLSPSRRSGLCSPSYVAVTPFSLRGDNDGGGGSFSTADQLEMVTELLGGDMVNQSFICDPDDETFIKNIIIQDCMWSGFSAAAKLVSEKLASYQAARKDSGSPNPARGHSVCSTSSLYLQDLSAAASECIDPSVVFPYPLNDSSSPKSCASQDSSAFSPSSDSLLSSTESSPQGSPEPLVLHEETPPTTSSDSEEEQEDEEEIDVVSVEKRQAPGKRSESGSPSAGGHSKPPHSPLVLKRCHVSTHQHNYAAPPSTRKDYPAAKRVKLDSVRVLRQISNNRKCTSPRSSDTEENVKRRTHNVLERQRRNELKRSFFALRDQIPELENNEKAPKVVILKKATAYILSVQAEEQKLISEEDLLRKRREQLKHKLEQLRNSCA

[9] = target: T2, MAP2K3/Myc proto-oncogene protein; assay: Disruption of interaction between human recombinant GST-tagged MKK3 (1 to 210 residues)/VF-tagged MYC expressed in HEK293T cells measured after 2 hrs by TR-FRET assay; type: cell-based
HEK293T = assay: Disruption of interaction between human recombinant GST-tagged MKK3/VF-tagged p38 expressed in HEK293T cells at 50 uM incubated for 30 mins by GST pull-down assay; type: cell-based
Outline: (§2)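 GST- and Venus-Flag-tagged human proteins were co-expressed in HEK293T cells for 48 h and lysed in 1% NP-40 buffer (HEPES pH 7.5) at 4 °C. Cleared lysates were pre-incubated 30 min with 50 µM compound or DMSO, then 75 min with glutathione sepharose. Beads were washed three times, eluted in SDS loading buffer, and analysed by Western blot.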

[10] = target: T1, MAP2K3/Myc proto-oncogene protein (Homo sapiens); assay: Disruption of MKK3/MYC protein-protein interaction in human MDA-MB-468 cells assessed as decrease in MYC level at 1 to 20 uM measured by western blot assay; type: cell-based; settings: dose 1-20 µM
[11] = target: T1, MAP2K3/Myc proto-oncogene protein (Homo sapiens); assay: Disruption of MKK3/MYC protein-protein interaction in human MDA-MB-468 cells transfected with VF-tagged MKK3 assessed as inhibition of MYC transcriptional activity measured after 12 hrs by […] reporter assay; type: cell-based; settings: dose 0.5-5 µM; outline: as §1
HCT-116 [12] = assay: Cytotoxicity against human HCT-116 cells assessed as reduction in cell viability measured after 72 hrs by Alamar blue assay; type: functional, cell-based; settings: HCT-116, 72 h
Outline: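 HCT116 cells in DMEM with 10% FBS at 37 °C, 5% CO2, seeded and treated next day with compound or DMSO. After 72 h, CellTiter-Blue reagent was added for 2 h at 37 °C and fluorescence read at 560 ex/590 em. Background came from medium-only wells, and viability was taken relative to DMSO control.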

HCT-116 [13] = assay: Inhibition of cell migration in human HCT-116 cells measured after 18 hrs by scratch wound healing assay; type: functional, cell-based; settings: dose 0.75-3 µM
Outline: (§3)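 Confluent HCT116 monolayers were wounded, washed with fresh medium, and given medium with compound at set concentrations or DMSO. Live-cell imaging scanned every 2 h over 18 h, with relative wound density as the read-out. Four replicates were run.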

HCT-116 [14] = assay: Inhibition of cell migration in human HCT-116 cells assessed as relative wound density at 3 uM measured after 18 hrs by scratch wound healing assay (reference value: 20%); type: functional; parameters: scale not given: the % may be the effect or the level left; outline: as §3
[15] = target: T1, MAP2K3/Myc proto-oncogene protein (Homo sapiens); assay: Disruption of interaction between human recombinant GST-tagged MKK3/VF-tagged MYC expressed in HEK293T cells at 50 uM incubated for 30 mins by GST pull-down assay; type: cell-based; outline: as §2
[16] = target: c-Myc/c-Max (Homo sapiens) (UniProt P01106+P61244); assay: Disruption of interaction between human recombinant GST-tagged MAX/VF-tagged MYC expressed in HEK293T cells at 50 uM incubated for 30 mins by GST pull-down assay; type: cell-based; outline: as §2
c-Myc/c-Max (Homo sapiens), sequence (P01106 whole entry): as the sequence (P01106 whole entry, one chain of several, the tested form may be a part) above
c-Myc/c-Max (Homo sapiens), sequence (P61244 2-160 partner limits assumed): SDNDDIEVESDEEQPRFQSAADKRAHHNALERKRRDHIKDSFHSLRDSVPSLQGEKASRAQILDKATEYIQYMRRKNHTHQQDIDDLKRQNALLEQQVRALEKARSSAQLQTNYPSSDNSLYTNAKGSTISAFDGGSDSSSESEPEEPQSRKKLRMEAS

[17] = target: T1, MAP2K3/Myc proto-oncogene protein (Homo sapiens); assay: Disruption of interaction between human recombinant GST-tagged MKK3 expressed in HEK293T cells/MYC in human HCT116 cells incubated for 30 mins by GST pull-down assay; type: cell-based; settings: dose 2-5 µM
[18] = target: T2, MAP2K3/Myc proto-oncogene protein; assay: Disruption of interaction between human recombinant GST-tagged MKK3/His-tagged MYC HLH LZ domain measured after 2 hrs by TR-FRET assay; type: protein assay
[19] = target: T3, Dual specificity mitogen-activated protein kinase kinase 3 (Homo sapiens) (UniProt P46734); assay: Inhibition of MKK3 in human HEK293T cells assessed as inhibition of p38 phosphorylation by western blot analysis; type: cell-based
T3 sequence (whole entry): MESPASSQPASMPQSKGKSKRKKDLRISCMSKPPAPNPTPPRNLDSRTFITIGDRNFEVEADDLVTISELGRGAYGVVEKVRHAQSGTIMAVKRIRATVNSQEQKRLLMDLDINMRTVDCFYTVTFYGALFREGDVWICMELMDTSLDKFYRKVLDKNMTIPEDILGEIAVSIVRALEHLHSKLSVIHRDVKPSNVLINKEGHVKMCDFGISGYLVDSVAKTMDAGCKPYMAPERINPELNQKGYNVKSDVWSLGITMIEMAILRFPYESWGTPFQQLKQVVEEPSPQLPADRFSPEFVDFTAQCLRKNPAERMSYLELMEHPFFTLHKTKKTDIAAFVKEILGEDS

[20] = target: T1, MAP2K3/Myc proto-oncogene protein (Homo sapiens); assay: Disruption of MKK3/MYC protein-protein interaction in human MDA-MB-468 cells assessed as decrease in CDK4 level at 1 to 20 uM measured by western blot assay; type: cell-based; settings: dose 1-20 µM
[21] = target: T1, MAP2K3/Myc proto-oncogene protein (Homo sapiens); assay: Disruption of MKK3/MYC protein-protein interaction in human MDA-MB-468 cells assessed as decrease in PDL1 level at 1 to 20 uM measured by western blot assay; type: cell-based; settings: dose 1-20 µM
HCT-116 [22] = assay: Inhibition of Renilla luciferase activity expressed in human HCT-116 cells assessed as decrease in luminescence at 10 uM measured after 12 hrs by luminescence assay; type: cell-based
Outline: (§4)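 Renilla luciferase luminescence was compared between cells treated with 10 µM compound and DMSO control, within the dual-luciferase MYC reporter set-up, using a 12 h compound incubation.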

HCT-116 [23] = assay: Inhibition of cell migration in human HCT-116 cells at 0.75 to 3 uM by scratch wound healing assay; type: functional, cell-based; settings: dose 0.75-3 µM, TDE = time-dependent effect
MDA-MB-468 = assay: Inhibition of Renilla luciferase activity expressed in human MDA-MB-468 cells assessed as decrease in luminescence at 10 uM measured after 12 hrs by luminescence assay; type: cell-based; outline: as §4

T1 sequence (P01106 whole entry, looked up, one chain of several): as the sequence (P01106 whole entry, one chain of several, the tested form may be a part) above

Cc1cc2c(C(C)C)c(O)c(O)c(C=O)c2c(O)c1-c1c(C)cc2c(C(C)C)c(O)c(O)c(C=O)c2c1O
inhibition [1]: 31%
Activity [2]: inactive

O=C(O)[C@H](Cc1c[nH]c2ccccc12)N1C(=O)c2ccccc2C1=O
Activity [3]: inactive
Activity [4]: inactive
Activity [5]: inactive
Activity [6]: inactive
Activity [2]: inactive
IC50 [7]: 0.115 µM

Cc1cc(Nc2ccc(NC(=O)c3ccc(Nc4ccnc5ccccc45)cc3)cc2)nc(N)n1
IC50 [8]: 8.46 µM
IC50 [9]: 3.8 µM
Activity (HEK293T): inactive
Activity [3]: Active
Activity [4]: Active
Activity [5]: Active
Activity [10]: Active
Activity [6]: Dose-Dependent Effect
Activity [11]: Dose-Dependent Effect
IC50 (HCT-116 [12]): 3.2 µM
inhibition (HCT-116 [13]): Dose-Dependent Effect
Activity (HCT-116 [14]): 8%
inhibition [1]: 37%
Activity [15]: Active
Activity [16]: inactive
Activity [17]: Dose-Dependent Effect
IC50 [18]: 9.67 µM
inhibition [19]: inactive
Activity [20]: Active
Activity [21]: Active
inhibition (HCT-116 [22]): inactive
inhibition (HCT-116 [23]): Tde
inhibition (MDA-MB-468): inactive

CC(C)c1cc(C(C)C)c(CC(=O)NS(=O)(=O)Oc2c(C(C)C)cccc2C(C)C)c(C(C)C)c1 [AVASIMIBE]
IC50 [8]: 63.9 µM

O=C(O)C1=CC(=C(c2ccc(O)c(C(=O)O)c2)c2ccc(O)c(C(=O)O)c2)C=CC1=O [AURINTRICARBOXYLIC ACID]
IC50 [8]: 14.1 µM
inhibition [1]: 58%

Reference: ChEMBL document CHEMBL4834479, “Discovery of the first chemical tools to regulate MKK3-mediated MYC activation in cancer” (Bioorg Med Chem, 2021)
